The source of these data is ChEMBL document CHEMBL1772938, “Optimization of 3-(phenylthio)quinolinium compounds against opportunistic fungal pathogens” (Eur J Med Chem, 2011).

A value given as a limit tells only on which side of the number the result lay.

Series [1] concerns Nakaseomyces glabratus. Briefly: Antimicrobial activity against Candida glabrata ATCC 90030 by CLSI method. It counts as functional. In short, it runs like this:
(§1)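 Modified CLSI microdilution. DMSO samples were serially diluted in saline and tested in duplicate against inoculum adjusted by the 0.5 McFarland standard. The final test range started at 20 μg/mL. Plates were read before and after incubation. IC50 came from % growth versus concentration; MIC was the lowest concentration without visible growth. Growth, solvent, blank and amphotericin B controls were on each plate.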

Series [2] deals with Cryptococcus neoformans. Description: Antimicrobial activity against Cryptococcus neoformans ATCC 90113 by CLSI method. The format is functional. The method, boiled down:
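C. neoformans in Sabouraud dextrose broth, inoculum per the 0.5 McFarland standard. Saline serial dilutions of DMSO samples were tested in duplicate, with a final top concentration of 20 μg/mL. OD 630 nm was read before and after incubation. IC50 was derived from % growth versus concentration. MIC was judged visually as the lowest concentration with no detectable growth. Amphotericin B served as the drug control.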

The subject of series [3] is Nakaseomyces glabratus. Description: Antimicrobial activity against Candida glabrata ATCC 90030 by alamar blue assay. It counts as functional, organism-based.
Series [4] deals with Aspergillus fumigatus. Briefly: Antimicrobial activity against Aspergillus fumigatus ATCC 90906 by alamar blue assay. The format is functional, organism-based. The method, boiled down: (§2)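 Modified CLSI broth microdilution. DMSO stocks were serially diluted in saline and run in duplicate. Inoculum was set by the 0.5 McFarland standard in YM broth for MIC, or in RPMI-1640 + 5% Alamar Blue for IC50. The top final concentration was 20 μg/mL. Fluorescence (544ex/590em) was read before and after incubation. IC50 was taken from % growth versus concentration; MIC was read visually as no blue-to-pink change.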
A general note: The colour change of resazurin is a common sign of viable cells or microbes.

Series [5] deals with Aspergillus fumigatus. Briefly: Antimicrobial activity against Aspergillus fumigatus ATCC 90906 by CLSI method. It counts as functional. The method, boiled down:
as §2

Series [6] can be described thus: Selectivity index, ratio of TC50 for african green monkey Vero cells to IC50 for Cryptococcus neoformans ATCC 90113. The format is toxicity, cell-based. The following applies: read-out: Selectivity Index.
Series [7] deals with Vero. Briefly: Cytotoxicity against african green monkey Vero cells at 10 ug/ml after 48 hrs by neutral red assay. The following applies: chlorocebus sabaeus. The format is cell-based. In short, it runs like this:
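VERO kidney cells were seeded at 25,000 cells/well and incubated 24 h. Samples were added up to 10 μg/mL and incubated a further 48 h. Viable cells were counted by neutral red uptake. IC50 came from growth-inhibition dose curves. Doxorubicin was the positive control and DMSO the vehicle control.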

Series [8] relates to Pichia kudriavzevii. Briefly: Antimicrobial activity against Candida krusei ATCC 6258 by CLSI method. The format is functional. In short, it runs like this:
as §1

Series [9] concerns Cryptococcus neoformans. Briefly: Antimicrobial activity against Cryptococcus neoformans ATCC 90113 by alamar blue assay. The format is functional, organism-based.
The test system of series [10] is Pichia kudriavzevii. Briefly: Antimicrobial activity against Candida krusei ATCC 6258 by alamar blue assay. It counts as functional, organism-based.
The subject of series [11] is Candida albicans. Description: Antimicrobial activity against Candida albicans ATCC 90028 by alamar blue assay. It counts as functional, organism-based.
In series [12] the test system is Candida albicans. Briefly: Antimicrobial activity against Candida albicans ATCC 90028 by CLSI method. It counts as functional. The method, boiled down:
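C. albicans inoculum was made to the 0.5 McFarland standard in Sabouraud dextrose broth or RPMI 1640. Samples came from DMSO stocks serially diluted in saline, in duplicate, starting at a final 20 μg/mL. Plates were read at OD 630 nm before and after incubation. IC50 came from the % growth versus concentration plot; MIC was the lowest concentration with no visible growth. Included: growth, solvent and blank controls, plus amphotericin B.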

As for `Oc1cccc(Sc2cc3ccccc3[n+](CCCCCC3CCCCC3)c2)c1.[I-]`, the MFC in series [1] was over 20 µg/mL; in series [2], 5 µg/mL; in [5], over 20 µg/mL; in series [8], 20 µg/mL; in series [12], 20 µg/mL. Also, the MIC in series [1] was over 20 µg/mL; in series [2] it was 2.5 µg/mL; in [5] it was 20 µg/mL; in series [8] it was 10 µg/mL; in [12], 10 µg/mL. Moreover, the IC50 in [3] was over 20 µg/mL; in [4], 10 µg/mL; in series [9], 1.3 µg/mL; in series [10], 5.1 µg/mL; in series [11] it was 3.5 µg/mL. Moreover, the selectivity ratio in series [6] was over 7.7. Also, in series [7], the Activity result was “Non-toxic”.
Take `N#Cc1ccc(Sc2cc3ccccc3[n+](CCCCCC3CCCCC3)c2)cc1.[I-]`: the MFC was 20 µg/mL in series [1]; 5 µg/mL in series [2]; over 20 µg/mL in [5]; 10 µg/mL in [8]; 20 µg/mL in series [12]. For the same molecule, the MIC came out at 10 µg/mL in [1]; 1.3 µg/mL in [2]; 20 µg/mL in series [5]; 5 µg/mL in series [8]; 10 µg/mL in series [12]. Besides, the IC50 in [3] amounted to 6.3 µg/mL; in [4] it was 19 µg/mL; in series [9], 0.5 µg/mL; in series [10], 2.3 µg/mL; in [11], 6.2 µg/mL. The selectivity ratio in series [6] is over 20. For the same molecule, in series [7], the Activity result is “Non-toxic”.
As for `Oc1ccc(Sc2cc3ccccc3[n+](CCCCCC3CCCCC3)c2)cc1.[I-]`, the MFC was over 20 µg/mL in [1]; 2.5 µg/mL in [2]; over 20 µg/mL in series [5]; 5 µg/mL in series [8]; 20 µg/mL in series [12]. For the same molecule, the MIC was over 20 µg/mL in series [1]; 1.3 µg/mL in [2]; 20 µg/mL in [5]; 5 µg/mL in series [8]; 10 µg/mL in series [12]. For the same molecule, the IC50 in [3] was over 20 µg/mL; in [4], 7.9 µg/mL; in series [9], 0.7 µg/mL; in series [10] it was 1.5 µg/mL; in [11], 3.9 µg/mL. The selectivity ratio in series [6] is over 14. The Activity result in series [7] is “Non-toxic”.
With `FC(F)(F)c1ccccc1Sc1cc2ccccc2[n+](CCCCCC2CCCCC2)c1.[I-]`, the MFC was 10 µg/mL in series [1]; 1.3 µg/mL in series [2]; 5 µg/mL in series [5]; 1.3 µg/mL in series [8]; 2.5 µg/mL in series [12]. Also, the MIC in series [1] was found to be 5 µg/mL; in series [2] it was 0.6 µg/mL; in [5], 5 µg/mL; in [8], 1.3 µg/mL; in [12], 2.5 µg/mL. Further, the IC50 in series [3] was determined as 3 µg/mL; in series [4] it was 1.8 µg/mL; in [9] it was 0.3 µg/mL; in series [10] it was 1.1 µg/mL; in series [11], 1.1 µg/mL. Moreover, the selectivity ratio in series [6] is over 33. For the same molecule, in series [7], the Activity entry is listed as “Non-toxic”.

What is called MIC is the smallest concentration in the dilution series that meets the test's criterion for growth inhibition. The term IC50 denotes the concentration at which inhibition is half-maximal.
